According to ChEMBL document CHEMBL3124924, “Bifunctional ethyl 2-amino-4-methylthiazole-5-carboxylate derivatives: synthesis and in vitro biological evaluation as antimicrobial and anticancer agents” (2014):

Tests used:
Type in all cases: functional
HOP-92 = assay: Cytotoxicity against human HOP92 cells assessed as growth inhibition at 10 uM after 48 hrs by SRB assay; details: HOP-92, 48 h, read-out: GI
Outline: (§1)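 NCI-60 one-dose primary screen run by the NCI Drug Evaluation Branch across the full 60-line panel. Single high-dose treatment with 48 h continuous drug exposure. Cell growth estimated by sulforhodamine B protein staining. Results given as percent growth of treated cells and expressed as percentage growth inhibition.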

HCT-116 = assay: Cytotoxicity against human HCT116 cells assessed as growth inhibition at 10 uM after 48 hrs by SRB assay; details: HCT-116, 48 h, read-out: GI; outline: as §1
HCT-15 = assay: Cytotoxicity against human HCT15 cells assessed as growth inhibition at 10 uM after 48 hrs by SRB assay; details: HCT-15, 48 h, read-out: GI; outline: as §1
SN12C = assay: Cytotoxicity against human SN12C cells assessed as growth inhibition at 10 uM after 48 hrs by SRB assay; details: read-out: GI; outline: as §1
SF-268 = assay: Cytotoxicity against human SF268 cells assessed as growth inhibition at 10 uM after 48 hrs by SRB assay; details: SF-268, 48 h, read-out: GI; outline: as §1
U-251 = assay: Cytotoxicity against human U251 cells assessed as growth inhibition at 10 uM after 48 hrs by SRB assay; details: U-251, 48 h, read-out: GI; outline: as §1
SNB-75 = assay: Cytotoxicity against human SNB75 cells assessed as growth inhibition at 10 uM after 48 hrs by SRB assay; details: SNB-75, 48 h, read-out: GI; outline: as §1
UACC-62 = assay: Cytotoxicity against human UACC62 cells assessed as growth inhibition at 10 uM after 48 hrs by SRB assay; details: UACC-62, 48 h, read-out: GI; outline: as §1
NCI-H522 = assay: Cytotoxicity against human NCI-H522 cells assessed as growth inhibition at 10 uM after 48 hrs by SRB assay; details: NCI-H522, 48 h, read-out: GI; outline: as §1
MCF7 = assay: Cytotoxicity against human MCF7 cells assessed as growth inhibition at 10 uM after 48 hrs by SRB assay; details: MCF7, 48 h, read-out: GI; outline: as §1
SK-MEL-5 = assay: Cytotoxicity against human SK-MEL-5 cells assessed as growth inhibition at 10 uM after 48 hrs by SRB assay; details: SK-MEL-5, 48 h, read-out: GI; outline: as §1
LOX IMVI = assay: Cytotoxicity against human LOXIMVI cells assessed as growth inhibition at 10 uM after 48 hrs by SRB assay; details: read-out: GI; outline: as §1
RPMI-8226 = assay: Cytotoxicity against human RPMI8226 cells assessed as growth inhibition at 10 uM after 48 hrs by SRB assay; details: RPMI-8226, 48 h, read-out: GI; outline: as §1
PC-3 = assay: Cytotoxicity against human PC3 cells assessed as growth inhibition at 10 uM after 48 hrs by SRB assay; details: PC-3, 48 h, read-out: GI; outline: as §1
HCC 2998 = assay: Cytotoxicity against human HCC2998 cells assessed as growth inhibition at 10 uM after 48 hrs by SRB assay; details: HCC 2998, 48 h, read-out: GI; outline: as §1
K562 = assay: Cytotoxicity against human K562 cells assessed as growth inhibition at 10 uM after 48 hrs by SRB assay; details: K562, 48 h, read-out: GI; outline: as §1
CCRF-CEM = assay: Cytotoxicity against human CCRF-CEM cells assessed as growth inhibition at 10 uM after 48 hrs by SRB assay; details: read-out: GI; outline: as §1
[1] = Cytotoxicity against human Hs578T cells assessed as growth inhibition at 10 uM after 48 hrs by SRB assay; details: Hs-578T, read-out: GI; outline: as §1
SR = assay: Cytotoxicity against human SR cells assessed as growth inhibition at 10 uM after 48 hrs by SRB assay; details: read-out: GI; outline: as §1
[2] = Cytotoxicity against human NCI-ADR-RES cells assessed as growth inhibition at 10 uM after 48 hrs by SRB assay; details: read-out: GI; outline: as §1
SW-620 = assay: Cytotoxicity against human SW620 cells assessed as growth inhibition at 10 uM after 48 hrs by SRB assay; details: SW-620, 48 h, read-out: GI; outline: as §1
A498 = assay: Cytotoxicity against human A498 cells assessed as growth inhibition at 10 uM after 48 hrs by SRB assay; details: A498, 48 h, read-out: GI; outline: as §1
IGROV-1 = assay: Cytotoxicity against human IGROV1 cells assessed as growth inhibition at 10 uM after 48 hrs by SRB assay; details: IGROV-1, 48 h, read-out: GI; outline: as §1
T47D = assay: Cytotoxicity against human T47D cells assessed as growth inhibition at 10 uM after 48 hrs by SRB assay; details: read-out: GI; outline: as §1
NCI-H322M = assay: Cytotoxicity against human NCI-H322M cells assessed as growth inhibition at 10 uM after 48 hrs by SRB assay; details: read-out: GI; outline: as §1
NCI-H226 = assay: Cytotoxicity against human NCI-H226 cells assessed as growth inhibition at 10 uM after 48 hrs by SRB assay; details: NCI-H226, 48 h, read-out: GI; outline: as §1
[3] = Cytotoxicity against human UO31 cells assessed as growth inhibition at 10 uM after 48 hrs by SRB assay; details: UO-31, 48 h, read-out: GI; outline: as §1
SK-MEL-2 = assay: Cytotoxicity against human SK-MEL-2 cells assessed as growth inhibition at 10 uM after 48 hrs by SRB assay; details: SK-MEL-2, 48 h, read-out: GI; outline: as §1
MOLT-4 = assay: Cytotoxicity against human MOLT4 cells assessed as growth inhibition at 10 uM after 48 hrs by SRB assay; details: MOLT-4, 48 h, read-out: GI; outline: as §1
MDA-MB-468 = assay: Cytotoxicity against human MDA-MB-468 cells assessed as growth inhibition at 10 uM after 48 hrs by SRB assay; details: MDA-MB-468, 48 h, read-out: GI; outline: as §1
HT-29 = assay: Cytotoxicity against human HT-29 cells assessed as growth inhibition at 10 uM after 48 hrs by SRB assay; details: HT-29, 48 h, read-out: GI; outline: as §1

Compound `Cc1nc(N)sc1C(=O)NCCO` has an inhibition of growth at 10 µM (HOP-92) of 82.1%, an inhibition of growth at 10 µM (HCT-116) of 2.49% and an inhibition of growth at 10 µM (HCT-15) of less than 10%. For the same compound, the inhibition of growth at 10 µM (SN12C) was less than 10%, the inhibition of growth at 10 µM (SF-268) was 2.48% and the inhibition of growth at 10 µM (U-251) was less than 10%. The inhibition of growth at 10 µM (SNB-75) was less than 10%, the inhibition of growth at 10 µM (UACC-62) was 7.33% and the inhibition of growth at 10 µM (NCI-H522) was 65.4%. It also gave an inhibition of growth at 10 µM (MCF7) of 2.13%, an inhibition of growth at 10 µM (SK-MEL-5) of less than 10% and an inhibition of growth at 10 µM (LOX IMVI) of less than 10%. For the same compound, the inhibition of growth at 10 µM (RPMI-8226) was less than 10%, the inhibition of growth at 10 µM (PC-3) was less than 10% and the inhibition of growth at 10 µM (HCC 2998) was less than 10%. The inhibition of growth at 10 µM (K562) was less than 10%, the inhibition of growth at 10 µM (CCRF-CEM) was 40% and the inhibition of growth at 10 µM [1] was less than 10%. The inhibition of growth at 10 µM (SR) was less than 10%, the inhibition of growth at 10 µM [2] was less than 10% and the inhibition of growth at 10 µM (SW-620) was less than 10%. It also gave an inhibition of growth at 10 µM (A498) of less than 10%, an inhibition of growth at 10 µM (IGROV-1) of less than 10% and an inhibition of growth at 10 µM (T47D) of less than 10%. It also gave an inhibition of growth at 10 µM (NCI-H322M) of less than 10%, an inhibition of growth at 10 µM (NCI-H226) of 3.91% and an inhibition of growth at 10 µM [3] of 20%. It also gave an inhibition of growth at 10 µM (SK-MEL-2) of 87.4%, an inhibition of growth at 10 µM (MOLT-4) of less than 10% and an inhibition of growth at 10 µM (MDA-MB-468) of 3.17%. The inhibition of growth at 10 µM (HT-29) was less than 10%.
